Experimental findings from ChEMBL document CHEMBL4732072, “Synthesis of 17β-hydroxysteroid dehydrogenase type 10 steroidal inhibitors: Selectivity, metabolic stability and enhanced potency” (Eur J Med Chem, 2021) are described below.

As a reminder, the IC50 is the concentration needed to halve the response being measured. For orientation: inhibition means the drop in the measured response relative to a control, in per cent.

The subject of data set [1] is HEK293. Kind of data set: Potency index, ratio of (3R,5S,8R,9S,10S,13S,14S)-3-hydroxy-3-((4-(3-methoxybenzyl)piperazin-1-yl)methyl)-10,13-dimethyltetradecahydro-1H-cyclopenta[a]phenanthren-17(2H)-one IC50 to compound IC50 for inhibition of human 17-beta-HSD10 expressed in HEK-293 cells. Format: cell-based.
Data set [2] can be described thus: Inhibition of human 17-beta-HSD10 expressed in HEK293 cells assessed as reduction in oxidation of [14C]-estradiol to [14C]-estrone incubated for 40 hrs by thin layer chromatography. It is filed as cell-based. The essentials: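 The same HEK-293[17β-HSD10] cell assay was used: 2.5 x 10^5 cells, 0.5% final DMSO, 1 µM E2/[14C]-E2 (9:1) for 40 h at 37°C, with Et2O extraction, TLC and radioactivity quantification. Inhibitor was tested from 0.01 to 5 µM in triplicate. IC50 was calculated from the inhibition curves.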

Data set [3] concerns the target T1, 17-beta-hydroxysteroid dehydrogenase type 3 (Homo sapiens, UniProt P37058).
T1 sequence (P37058 whole entry): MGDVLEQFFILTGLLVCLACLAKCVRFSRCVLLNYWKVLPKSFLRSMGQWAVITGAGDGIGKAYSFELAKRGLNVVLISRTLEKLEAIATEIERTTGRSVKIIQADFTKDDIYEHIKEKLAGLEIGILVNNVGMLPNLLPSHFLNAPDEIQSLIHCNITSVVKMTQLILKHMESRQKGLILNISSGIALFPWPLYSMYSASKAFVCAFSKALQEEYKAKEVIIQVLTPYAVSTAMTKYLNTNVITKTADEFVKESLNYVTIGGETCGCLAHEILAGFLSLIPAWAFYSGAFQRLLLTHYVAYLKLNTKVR
Kind of data set: Inhibition of human 17-beta-HSD3 expressed in LNCaP cells assessed as reduction in […]-3,17-dione to [14C]-testosterone at 0.3 uM incubated for 1 hr by thin layer chromatography. Format: cell-based. The essentials: (§1)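 LNCaP cells overexpressing 17β-HSD3 were plated at 10^4 per well in medium without hygromycin for 2 days. 15 nM [14C]-4-androstene-3,17-dione plus inhibitor was then added (final DMSO 0.05%) for 1 h at 37°C. Steroids were Et2O-extracted and separated by silica TLC (toluene/acetone 4:1). % inhibition was taken from radioactivity-based % transformation versus a blank control.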

The test system of data set [4] is HEK293. Kind of data set: Inhibition of human 17-beta-HSD10 expressed in HEK293 cells assessed as reduction in oxidation of [14C]-estradiol to [14C]-estrone at 0.3 uM incubated for 40 hrs by thin layer chromatography. It is filed as cell-based. The essentials:
(§2)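 Stably transfected HEK-293 cells expressing human 17β-HSD10 (G418-selected) were seeded at 2.5 x 10^5 per well for 24 h. Inhibitor was added from a DMSO stock (final DMSO 0.5%) with E2/[14C]-E2 (9:1, final 1 µM) for 40 h at 37°C. Steroids were Et2O-extracted, TLC-separated and quantified by radioactivity. % inhibition was taken from blank-corrected % transformation, run in triplicate.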

Data set [5] deals with T1, 17-beta-hydroxysteroid dehydrogenase type 3. Description: Inhibition of human 17-beta-HSD3 expressed in LNCaP cells assessed as reduction in […]-3,17-dione to [14C]-testosterone at 3 uM incubated for 1 hr by thin layer chromatography. It is filed as cell-based. The essentials:
as §1

Data set [6] is described as follows: Metabolic stability in human liver microsomes assessed as compound remaining at 1 uM incubated for 1 hr in presence of NADPH by HPLC-MS analysis. Format: ADME, Microsome. As to conditions: read-out: Stabilty. Put shortly:
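Human liver microsomes (40 µg) were incubated with compound for 1 h at 37°C, with or without 10 mM NADPH, in 50 mM Tris with 10 mM MgCl2. The reaction was quenched with MeOH and centrifuged, and supernatants from 2 assays were pooled. Analysis was by HPLC-MS with UV at 190 nm. Remaining % = peak area with NADPH / area without NADPH x 100, from two experiments in duplicate.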
For orientation: Microsomes from liver hold many membrane-bound enzymes, among them those of drug oxidation.

In data set [7] the test system is HEK293. Kind of data set: Inhibition of human 17-beta-HSD10 expressed in HEK293 cells assessed as reduction in oxidation of [14C]-estradiol to [14C]-estrone at 3 uM incubated for 40 hrs by thin layer chromatography. It is filed as cell-based. Put shortly: as §2

For `CN(C)S(=O)(=O)c1ccc(NC(=S)N2CCN(C[C@@]3(O)CC[C@@]4(C)[C@@H](CC[C@@H]5[C@@H]4CC[C@]4(C)C(=O)CC[C@@H]54)C3)CC2)cc1`, in the data set on HEK293 [1], the Ratio IC50 was 2.11. The concentration for half-maximal inhibition (IC50) in data set [2] was 1070 nM.

Turning to `C[C@]12CC[C@](O)(CN3CCN(C(=O)c4ccc(C(=O)c5ccccc5)cc4)CC3)C[C@@H]1CC[C@@H]1[C@@H]2CC[C@]2(C)C(=O)CC[C@@H]12`, the Ratio IC50 in the data set on HEK293 [1] was 0.79. Besides, the IC50 in data set [2] was 2850 nM.

In the case of `COc1cccc(CN2CCN(C[C@@]3(O)CC[C@@]4(C)[C@@H](CC[C@@H]5[C@@H]4CC[C@]4(C)C(=O)CC[C@@H]54)C3)CC2)c1`, in data set [3], the inhibition at 0.3 µM is 30.2%. In addition, in data set [2], the IC50 was 2260 nM. Also, the inhibition in the data set with HEK293 [4] was 40.7%; in the data set on HEK293 [7] it was 70.4%. For the same compound, the inhibition at 3 µM in data set [5] amounted to 84.4%. The remaining at 1 h, 1 µM in data set [6] was 28%.

Turning to `COc1cc(CN2CCN(C[C@@]3(O)CC[C@@]4(C)[C@@H](CC[C@@H]5[C@@H]4CC[C@]4(C)[C@H](O)CC[C@@H]54)C3)CC2)ccc1C(F)(F)F`, the Ratio IC50 with HEK293 [1] is 2.4. Moreover, the IC50 in data set [2] came out at 950 nM.

Consider `COc1cc(CN2CCN(C[C@@]3(O)CC[C@@]4(C)[C@@H](CC[C@@H]5[C@@H]4CC[C@]4(C)C(=O)CC[C@@H]54)C3)CC2)ccc1C(F)(F)F`, for which the Ratio IC50 with HEK293 [1] amounted to 16.1. For the same compound, the IC50 in data set [2] stood at 140 nM.

In the case of `C#C[C@]1(O)CC[C@H]2[C@@H]3CC[C@H]4C[C@@](O)(CN5CCN(Cc6cccc(OC)c6)CC5)CC[C@]4(C)[C@H]3CC[C@@]21C`, the inhibition at 0.3 µM in data set [3] was 2%. Further, the inhibition in the data set on HEK293 [4] was 22.4%; with HEK293 [7], 45.8%. Further, the inhibition at 3 µM in data set [5] is 4%. Besides, the remaining at 1 h, 1 µM in data set [6] was 45.5%.

Take `COc1cccc(CN2CCN(C[C@@]3(O)CC[C@@]4(C)[C@@H](CC[C@@H]5[C@@H]4CC[C@]4(C)[C@@H](O)CC[C@@H]54)C3)CC2)c1`: in data set [3], the inhibition at 0.3 µM is 5%. Moreover, the inhibition with HEK293 [4] was found to be 8.5%; in the data set on HEK293 [7], 42.4%. For the same compound, in data set [5], the inhibition at 3 µM stood at 48.7%. Also, the remaining at 1 h, 1 µM in data set [6] came to 67.2%.

As for `COc1cccc(CN2CCN(C[C@@]3(O)CC[C@@]4(C)[C@@H](CC[C@@H]5[C@@H]4CC[C@]4(C)[C@H](O)CC[C@@H]54)C3)CC2)c1`, the inhibition at 0.3 µM in data set [3] was 5.2%. Besides, the inhibition amounted to 13.5% in the data set with HEK293 [4] and 36.9% with HEK293 [7]. In addition, the inhibition at 3 µM in data set [5] was 3.8%. The remaining at 1 h, 1 µM in data set [6] turned out to be 70.6%.

With `COc1cccc(CN2CCN(C[C@@]3(O)CC[C@@]4(C)[C@@H](CC[C@@H]5[C@@H]4CC[C@@]4(C)[C@H]5CCC4(F)F)C3)CC2)c1`, in data set [3], the inhibition at 0.3 µM is 1.1%. The inhibition came to 5.5% in the data set on HEK293 [4] and 40.8% in the data set on HEK293 [7]. For the same compound, the inhibition at 3 µM in data set [5] is -0.5%. Besides, the remaining at 1 h, 1 µM in data set [6] came out at 34.1%.

For the compound `CCN(C)S(=O)(=O)N1CCN(C[C@@]2(O)CC[C@@]3(C)[C@@H](CC[C@@H]4[C@@H]3CC[C@]3(C)C(=O)CC[C@@H]43)C2)CC1`, the Ratio IC50 in the data set with HEK293 [1] was 1.44. In data set [2], the half-maximal inhibitory concentration (IC50) amounted to 1570 nM.

As to `C[C@]12CC[C@](O)(CN3CCN(C(=O)c4ccc(C#N)cc4)CC3)C[C@@H]1CC[C@@H]1[C@@H]2CC[C@]2(C)C(=O)CC[C@@H]12`, the Ratio IC50 in the data set on HEK293 [1] stood at 1.36. For the same compound, the 50% inhibitory concentration (IC50) in data set [2] worked out at 1660 nM.

For the compound `COc1cccc(CN2CCN(C[C@@]3(O)CC[C@@]4(C)[C@@H](CC[C@@H]5[C@@H]4CC[C@@]4(C)[C@H]5CC[C@]4(C)O)C3)CC2)c1`, in data set [3], the inhibition at 0.3 µM stood at 2%. Also, the results for the inhibition in the data set with HEK293 [4] and in the data set on HEK293 [7] were 20.5% and 41.9%, respectively. Further, the inhibition at 3 µM in data set [5] is 20.6%. For the same compound, the remaining at 1 h, 1 µM in data set [6] was determined as 21.8%.

For `C[C@]12CC[C@](O)(CN3CCN(C(=S)NCc4cccc(C(F)(F)F)c4)CC3)C[C@@H]1CC[C@@H]1[C@@H]2CC[C@]2(C)C(=O)CC[C@@H]12`, in the data set on HEK293 [1], the Ratio IC50 is 1.6. In addition, in data set [2], the IC50 worked out at 1410 nM.

Regarding `COc1cc(C)ccc1CN1CCN(C[C@@]2(O)CC[C@@]3(C)[C@@H](CC[C@@H]4[C@@H]3CC[C@]3(C)C(=O)CC[C@@H]43)C2)CC1`, in the data set on HEK293 [1], the Ratio IC50 worked out at 0.75. In addition, the IC50 in data set [2] was 3000 nM.

Consider `C[C@]12CC[C@](O)(CN3CCN(C(=O)c4ccc(-c5ccccc5)cc4)CC3)C[C@@H]1CC[C@@H]1[C@@H]2CC[C@]2(C)C(=O)CC[C@@H]12`, for which, in the data set on HEK293 [1], the Ratio IC50 worked out at 0.87. Moreover, the IC50 in data set [2] is 2600 nM.

Regarding `C[C@]12CC[C@](O)(CN3CCN(Cc4cnc5ccccc5c4)CC3)C[C@@H]1CC[C@@H]1[C@@H]2CC[C@]2(C)C(=O)CC[C@@H]12`, in the data set with HEK293 [1], the Ratio IC50 worked out at 2.33. In addition, the IC50 in data set [2] worked out at 970 nM.

Consider `C#C[C@]1(O)CC[C@H]2[C@@H]3CC[C@H]4C[C@@](O)(CN5CCN(Cc6ccc(C(F)(F)F)c(OC)c6)CC5)CC[C@]4(C)[C@H]3CC[C@@]21C`, for which the Ratio IC50 with HEK293 [1] came out at 1.8. The IC50 in data set [2] came to 1260 nM.

In the case of `COc1cccc(CN2CCN(C[C@@]3(O)CC[C@@]4(C)[C@@H](CC[C@@H]5[C@@H]4CC[C@]4(C)C(=O)C(C)(C)C[C@@H]54)C3)CC2)c1`, the inhibition at 0.3 µM in data set [3] worked out at 12.4%. In addition, the inhibition in the data set with HEK293 [4] was 10.8%; with HEK293 [7] it was 27.9%. Also, in data set [5], the inhibition at 3 µM amounted to 51.9%. Further, the remaining at 1 h, 1 µM in data set [6] was 54.5%.

Take `CC(=O)c1cccc(C(=O)N2CCN(C[C@@]3(O)CC[C@@]4(C)[C@@H](CC[C@@H]5[C@@H]4CC[C@]4(C)C(=O)CC[C@@H]54)C3)CC2)c1`: the Ratio IC50 in the data set on HEK293 [1] was 0.98. Moreover, in data set [2], the IC50 is 2300 nM.

Consider `COc1cc(CN2CCN(C[C@@]3(O)CC[C@@]4(C)[C@@H](CC[C@@H]5[C@@H]4CC[C@]4(C)C(=O)CC[C@@H]54)C3)CC2)ccc1C`, for which the Ratio IC50 in the data set with HEK293 [1] turned out to be 5.38. Moreover, the IC50 in data set [2] was found to be 420 nM.

For the compound `Cc1cc(C)cc(C(=O)N2CCN(C[C@@]3(O)CC[C@@]4(C)[C@@H](CC[C@@H]5[C@@H]4CC[C@]4(C)C(=O)CC[C@@H]54)C3)CC2)c1`, the Ratio IC50 in the data set on HEK293 [1] stood at 1.1. Further, in data set [2], the IC50 is 2050 nM.
